Test [1] has as its target T1, Glutathione reductase, mitochondrial (Homo sapiens, UniProt P00390).
T1 sequence (P00390 whole entry): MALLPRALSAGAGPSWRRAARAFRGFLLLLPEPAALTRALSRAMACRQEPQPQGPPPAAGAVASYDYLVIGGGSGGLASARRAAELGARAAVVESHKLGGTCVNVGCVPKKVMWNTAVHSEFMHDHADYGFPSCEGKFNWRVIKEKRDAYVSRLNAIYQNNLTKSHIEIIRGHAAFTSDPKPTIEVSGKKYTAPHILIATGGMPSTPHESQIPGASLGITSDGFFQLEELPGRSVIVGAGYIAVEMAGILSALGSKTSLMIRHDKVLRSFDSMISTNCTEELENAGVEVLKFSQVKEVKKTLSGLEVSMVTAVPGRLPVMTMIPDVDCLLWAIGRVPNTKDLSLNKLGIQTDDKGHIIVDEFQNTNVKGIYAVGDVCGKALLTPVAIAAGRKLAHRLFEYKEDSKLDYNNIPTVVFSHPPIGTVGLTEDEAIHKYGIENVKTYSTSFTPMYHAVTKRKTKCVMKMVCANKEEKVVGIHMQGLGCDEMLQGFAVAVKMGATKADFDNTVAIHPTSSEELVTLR
The experiment in a line: Inhibitory concentration against human Glutathione reductase was determined. The method, boiled down: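 Human glutathione reductase purified from erythrocytes (42.3 mU) was run spectrophotometrically at 25 °C in 40 mM HEPES pH 7.5 with 1 mM EDTA and NADPH. It was preincubated with NADPH for 10 min, inhibitor was added at varying concentrations in DMSO (1% v/v final), and glutathione disulfide was then added.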

A short description of test [2]: Ratio of Inhibitory activity against glutathione reductase and inhibitory activity against trypanothione reductase was determined.
The target in test [3] is Trypanothione reductase (Trypanosoma cruzi, UniProt P28593). Put plainly: Inhibitory concentration against trypanothione reductase was determined. Summed up:
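Recombinant T. cruzi trypanothione reductase (128 mU) was followed spectrophotometrically at 25 °C in 40 mM HEPES pH 7.5 with 1 mM EDTA and NADPH. Enzyme and NADPH were preincubated for 10 min at 25 °C, inhibitor was added at varying concentrations in DMSO (1% v/v final), and the reaction was started with Try[SH]2.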

The subject of test [4] is Leishmania donovani. The experiment in a line: Anti parasitic activity against Leishmania donovani (cultured in murine macrophages). In kind it is functional. The note with it: for EC50: read-out: ED50 (the source's name).
Test [5] concerns Trypanosoma cruzi. Put plainly: Anti parasitic activity against Trypanosoma cruzi (cultured in murine macrophages). In kind it is functional. As to conditions: read-out: ED50 (the source's name).
The test system of test [6] is Trypanosoma brucei. The experiment in a line: Anti parasitic activity against Trypanosoma brucei. It is filed as functional. As to conditions: read-out: ED50 (the source's name).
For test [7], the system named is Plasmodium falciparum. Put plainly: Antiparasitic activity for Plasmodium falciparum 3D7. In kind it is functional. As to conditions: read-out: ED50 (the source's name). The method, boiled down: (§1)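 Growth of P. falciparum in human red blood cells was measured by [³H]-hypoxanthine incorporation over 48 h. 3D7 is the chloroquine-sensitive strain and K1 the chloroquine-resistant strain.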

Test [8] has as its system KB. The experiment in a line: Toxicity of the quinacrine derivatives was determined against the KB cell line in comparison to podophyllotoxin. In kind it is functional. As to conditions: Homo sapiens, read-out: ED50 (the source's name).
Test [9] deals with Plasmodium falciparum. The experiment in a line: Anti parasitic activity for Plasmodium falciparum K1. The note with it: read-out: ED50 (the source's name). In kind it is functional. Summed up:
as §1

Test [10] deals with Trypanosoma cruzi. The experiment in a line: Anti parasitic activity against Trypanosoma cruzi. In kind it is functional. The note with it: read-out: ED50 (the source's name). Summed up: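 In vitro test against intracellular amastigotes of T. cruzi grown in murine macrophages.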

≈ marks a conversion by molar mass, not a printed value.

For orientation: IC50 means the concentration needed to halve the response being measured.

Sequence of Trypanothione reductase (P28593 whole entry): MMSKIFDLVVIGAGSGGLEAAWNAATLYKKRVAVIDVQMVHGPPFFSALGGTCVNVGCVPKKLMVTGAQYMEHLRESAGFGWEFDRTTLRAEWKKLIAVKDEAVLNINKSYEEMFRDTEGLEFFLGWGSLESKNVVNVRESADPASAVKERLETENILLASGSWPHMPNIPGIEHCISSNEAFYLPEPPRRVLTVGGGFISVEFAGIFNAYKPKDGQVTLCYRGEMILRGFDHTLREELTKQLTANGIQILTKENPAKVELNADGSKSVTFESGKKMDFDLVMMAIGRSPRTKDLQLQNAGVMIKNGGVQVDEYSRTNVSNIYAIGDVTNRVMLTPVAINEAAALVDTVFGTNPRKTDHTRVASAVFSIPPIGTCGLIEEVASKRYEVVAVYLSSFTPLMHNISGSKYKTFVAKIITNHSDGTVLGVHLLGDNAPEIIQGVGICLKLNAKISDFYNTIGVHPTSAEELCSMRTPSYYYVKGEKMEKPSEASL

With `CCN(CC)CCCC(C)Nc1c2ccc(Cl)cc2nc2ccc(OC)cc12` (stereo unspecified) [QUINACRINE], the figures for the IC50 in test [1] and in [3] were above 1000 µM and 133 µM, respectively. The Selectivity in test [2] is above 7.5.

As for `COc1ccc2nc3cc(Cl)ccc3c(NCCCCCCNC(=O)NCc3ccccc3)c2c1`, the IC50 in test [1] was found to be 17.1 µM; in test [3], 11.4 µM. In addition, the Selectivity in [2] stood at 1.5. Also, the EC50 in test [4] was found to be 5.8 µg/mL (≈ 11.8 µM); in test [5], 6.8 µg/mL (≈ 13.8 µM); in test [6], 0.46 µg/mL (≈ 0.937 µM); in [7] it was 0.14 µg/mL (≈ 0.285 µM); in [8], 4.3 µg/mL (≈ 8.76 µM).

As for `COc1ccc2nc3cc(Cl)ccc3c(NCCNS(=O)(=O)c3ccc4ccccc4c3)c2c1`, the 50% inhibitory concentration (IC50) turned out to be 9.9 µM in test [1] and 5.9 µM in test [3]. In addition, the Selectivity in test [2] was 1.7. Besides, the EC50 in test [4] is 5.8 µg/mL (≈ 11.8 µM); in test [5], above 30 µg/mL; in test [6], 0.47 µg/mL (≈ 0.955 µM); in [7] it was 0.025 µg/mL (≈ 0.0508 µM); in [8], 2.7 µg/mL (≈ 5.49 µM).

On to `COc1cc([C@@H]2c3cc4c(cc3[C@H](O)[C@H]3COC(=O)[C@H]23)OCO4)cc(OC)c1OC` [PODOFILOX], for which the EC50 in [8] was determined as 0.008 µg/mL (≈ 0.0193 µM).

Take `COc1ccc2nc3cc(Cl)ccc3c(NCCCCNS(=O)(=O)c3ccc4ccccc4c3)c2c1`: the IC50 in [1] came out at 13.9 µM; in [3] it was 5 µM. The Selectivity in test [2] was 2.8. In addition, the EC50 is 3.3 µg/mL (≈ 6.35 µM) in test [4]; above 30 µg/mL in [5]; 0.12 µg/mL (≈ 0.231 µM) in test [6]; 0.033 µg/mL (≈ 0.0635 µM) in test [7]; 0.4 µg/mL (≈ 0.769 µM) in test [8].

On to `COc1ccc2nc3cc(Cl)ccc3c(NCCNC(=O)NCc3ccccc3)c2c1`, for which the IC50 in test [1] is 27.2 µM; in test [3] it was 19.3 µM. Moreover, the Selectivity in [2] came to 1.4. The EC50 in [4] is 10.7 µg/mL (≈ 24.6 µM); in [5] it was above 30 µg/mL; in [6] it was 0.42 µg/mL (≈ 0.966 µM); in [7], 0.069 µg/mL (≈ 0.159 µM); in test [8] it was 4.1 µg/mL (≈ 9.43 µM).

For the compound `COc1ccc2nc3cc(Cl)ccc3c(NCCCNC(=O)NCc3ccccc3)c2c1`, the IC50 stood at 44.7 µM in test [1] and 13.1 µM in test [3]. Moreover, in test [2], the Selectivity amounted to 3.4. Also, the EC50 in test [4] turned out to be 1.9 µg/mL (≈ 4.23 µM); in test [9], 0.015 µg/mL (≈ 0.0334 µM); in test [5], 22 µg/mL (≈ 49 µM); in test [6] it was 0.083 µg/mL (≈ 0.185 µM); in test [7], 0.0005 µg/mL (≈ 0.00111 µM); in [8], 0.7 µg/mL (≈ 1.56 µM).

On to `COc1ccc2nc3cc(Cl)ccc3c(NCCCCNC(=O)NCc3ccccc3)c2c1`, for which the values for the IC50 in test [1] and in [3] were 55.8 µM and 15.5 µM, respectively. Further, in [2], the Selectivity was determined as 3.6. For the same compound, the EC50 in [4] is 1.9 µg/mL (≈ 4.1 µM); in [5] it was below 1 µg/mL; in test [6] it was 0.043 µg/mL (≈ 0.0929 µM); in [7] it was 0.0013 µg/mL (≈ 0.00281 µM); in test [8], 0.8 µg/mL (≈ 1.73 µM).

In the case of `N=C(N)c1ccc(OCCCCCOc2ccc(C(=N)N)cc2)cc1` [PENTAMIDINE], the EC50 in test [6] was 0.0002 µg/mL (≈ 0.000587 µM).

For the compound Pentostam, in test [4], the ED50 was 8.9 µg/mL.

For the compound `COc1ccc2nc3cc(Cl)ccc3c(NCCCNS(=O)(=O)c3ccc4ccccc4c3)c2c1`, the values for the half-maximal inhibitory concentration (IC50) in [1] and in test [3] were 27.2 µM and 3.3 µM, respectively. Also, in test [2], the Selectivity was 8.2. Further, the EC50 in [4] turned out to be 1.9 µg/mL (≈ 3.75 µM); in [5], 23.9 µg/mL (≈ 47.2 µM); in [6], 0.078 µg/mL (≈ 0.154 µM); in test [7] it was 0.01 µg/mL (≈ 0.0198 µM); in test [8], 0.4 µg/mL (≈ 0.79 µM).

With `c1ccc2[nH]cnc2c1` [BENZIMIDAZOLE], in [10], the EC50 worked out at 12.4 µg/mL (≈ 105 µM).

In the case of `CCN(CC)CCCC(C)Nc1ccnc2cc(Cl)ccc12` (stereo unspecified) [CHLOROQUINE], the figures for the EC50 in test [9] and in test [7] were 0.15 µg/mL (≈ 0.469 µM) and 0.002 µg/mL (≈ 0.00625 µM), respectively.

The values above are taken from ChEMBL document CHEMBL1133983, “Antiprotozoal and cytotoxicity evaluation of sulfonamide and urea analogues of quinacrine” (Bioorg Med Chem Lett, 2001).
